In ChEMBL document CHEMBL3244011, “(Aryloxy)[p-(aryloxy)phenyl]- and (aryloxy)[p-(arylthio)phenyl]acetic acids and esters as hypolipidemic agents” (1979):

What follows are compounds tested on Rattus norvegicus (assay: Hypolipidemic activity in COBBS-CD rat assessed as reduction in serum sterol level at 0.01% administered with chow diet after 5 days relative to control).
Format: functional
Design: scale not given: the % may be the effect or the level left
Procedure, shortened: (§1)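 Male COBBS-CD rats, four per treated group and eight per control group. The compound was mixed into ground rat chow at 0.1, 0.03 or 0.01% w/w (about 100, 30 and 10 mg/kg). Control chow received only the mixing solvent (methanol-chloroform 1:3 v/v). Food and water were ad libitum for 5 days, then rats were decapitated and blood collected. Serum sterols were measured by an automated method and expressed relative to controls; ± values are SD.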

Question: Which Activity does the source give for `COC(=O)C(Oc1ccc(F)cc1)c1ccc(Oc2cccc(C(F)(F)F)c2)cc1` (stereo not drawn) here?
Answer: 4%

Question: How did the Activity turn out when `COC(=O)C(Oc1cccc(C(C)(C)C)c1)c1ccc(Oc2ccc(C(C)(C)C)cc2)cc1` (stereo not drawn) was run?
Answer: -5%

Question: How did the Activity turn out when `O=C(O)C(Oc1ccc(F)cc1)c1ccc(Oc2ccc(Cl)cc2)cc1` (stereo not drawn) was run?
Answer: 41%

Question: With `COC(=O)C(Oc1ccc(Cl)cc1)c1ccc(Oc2ccc(C#N)cc2)cc1` (stereo not drawn) as the compound, how does the Activity read?
Answer: 20%

Question: `O=C(O)C(Oc1ccccc1)c1ccc(Oc2ccccc2)cc1` (stereo not drawn) was tested. Which Activity did it give?
Answer: 21%

Question: How did the Activity turn out when `COC(=O)C(Oc1cccc(-c2ccccc2)c1)c1ccc(Oc2ccc(Cl)cc2)cc1` (stereo not drawn) was run?
Answer: 8%

Question: Which Activity does the source give for `COC(=O)C(Oc1cc(Cl)cc(Cl)c1)c1ccc(Oc2ccc(Cl)cc2)cc1` (stereo not drawn) here?
Answer: -11%

Question: How did the Activity turn out when `COC(=O)C(Oc1ccc(C(C)(C)C)cc1)c1ccc(Oc2ccc(NC(C)=O)cc2)cc1` (stereo not drawn) was run?
Answer: 5%

Question: With `O=C(O)C(Oc1cccc(C(F)(F)F)c1)c1ccc(Cl)cc1` (stereo not drawn) [METAGLIDASEN] as the compound, how does the Activity read?
Answer: 25%

These compounds were tested on Rattus norvegicus (assay: Hypolipidemic activity in COBBS-CD rat assessed as reduction in serum sterol level at 0.1% administered with chow diet after 5 days relative to control).
Format: functional
Design: scale not given: the % may be the effect or the level left
Procedure, shortened: as §1

Question: For `COC(=O)C(Oc1ccc(F)cc1)c1ccc(Oc2cccc(C(F)(F)F)c2)cc1` (stereo not drawn), which Activity is on record?
Answer: 32%

Question: With `COC(=O)C(Oc1cccc(C(C)(C)C)c1)c1ccc(Oc2ccc(C(C)(C)C)cc2)cc1` (stereo not drawn) as the compound, how does the Activity read?
Answer: 4%

Question: `O=C(O)C(Oc1ccc(F)cc1)c1ccc(Oc2ccc(Cl)cc2)cc1` (stereo not drawn) was tested. Which Activity did it give?
Answer: 29%

Question: For `COC(=O)C(Oc1cccc2ccccc12)c1ccc(Oc2ccc(Cl)cc2)cc1` (stereo not drawn), which Activity is on record?
Answer: 4%

Question: For `COC(=O)C(Oc1ccc(Cl)cc1)c1ccc(Oc2ccc(C#N)cc2)cc1` (stereo not drawn), which Activity is on record?
Answer: 16%

Question: How did the Activity turn out when `O=C(O)C(Oc1ccccc1)c1ccc(Oc2ccccc2)cc1` (stereo not drawn) was run?
Answer: 22%

Question: For `COC(=O)C(Oc1cccc(-c2ccccc2)c1)c1ccc(Oc2ccc(Cl)cc2)cc1` (stereo not drawn), which Activity is on record?
Answer: 28%

Question: Which Activity does the source give for `COC(=O)C(Oc1cc(Cl)cc(Cl)c1)c1ccc(Oc2ccc(Cl)cc2)cc1` (stereo not drawn) here?
Answer: 26%

Question: With `COC(=O)C(Oc1ccc(C(C)(C)C)cc1)c1ccc(Oc2ccc(NC(C)=O)cc2)cc1` (stereo not drawn) as the compound, how does the Activity read?
Answer: 16%

Question: Which Activity does the source give for `O=C(O)C(Oc1cccc(C(F)(F)F)c1)c1ccc(Cl)cc1` (stereo not drawn) [METAGLIDASEN] here?
Answer: 26%

What follows are compounds tested on Rattus norvegicus (assay: Hypolipidemic activity in COBBS-CD rat assessed as reduction in serum triglyceride level at 0.01% administered with chow diet after 5 days relative to control).
Format: functional
Design: scale not given: the % may be the effect or the level left
Procedure, shortened: (§2)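 The compound was given in ground chow at 0.1, 0.03 or 0.01% w/w (about 100, 30 and 10 mg/kg) to male COBBS-CD rats (n=4; solvent-chow controls n=8) for 5 days ad libitum. Rats were killed by decapitation and blood collected. Serum triglycerides were assayed by an automated method and compared with controls; ± values are SD.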

Question: `COC(=O)C(Oc1ccc(F)cc1)c1ccc(Oc2cccc(C(F)(F)F)c2)cc1` (stereo not drawn) was tested. Which Activity did it give?
Answer: 45%

Question: `COC(=O)C(Oc1cccc(C(C)(C)C)c1)c1ccc(Oc2ccc(C(C)(C)C)cc2)cc1` (stereo not drawn) was tested. Which Activity did it give?
Answer: 21%

Question: `O=C(O)C(Oc1ccc(F)cc1)c1ccc(Oc2ccc(Cl)cc2)cc1` (stereo not drawn) was tested. Which Activity did it give?
Answer: 20%

Question: For `COC(=O)C(Oc1ccc(Cl)cc1)c1ccc(Oc2ccc(C#N)cc2)cc1` (stereo not drawn), which Activity is on record?
Answer: 50%

Question: `O=C(O)C(Oc1ccccc1)c1ccc(Oc2ccccc2)cc1` (stereo not drawn) was tested. Which Activity did it give?
Answer: 3%

Question: With `COC(=O)C(Oc1cccc(-c2ccccc2)c1)c1ccc(Oc2ccc(Cl)cc2)cc1` (stereo not drawn) as the compound, how does the Activity read?
Answer: 38%

Question: For `COC(=O)C(Oc1cc(Cl)cc(Cl)c1)c1ccc(Oc2ccc(Cl)cc2)cc1` (stereo not drawn), which Activity is on record?
Answer: -44%

Question: Which Activity does the source give for `COC(=O)C(Oc1ccc(C(C)(C)C)cc1)c1ccc(Oc2ccc(NC(C)=O)cc2)cc1` (stereo not drawn) here?
Answer: 44%

Question: With `O=C(O)C(Oc1cccc(C(F)(F)F)c1)c1ccc(Cl)cc1` (stereo not drawn) [METAGLIDASEN] as the compound, how does the Activity read?
Answer: 14%

Each compound was assayed on Rattus norvegicus (assay: Hypolipidemic activity in COBBS-CD rat assessed as reduction in serum triglyceride level at 0.1% administered with chow diet after 5 days relative to control).
Format: functional
Design: scale not given: the % may be the effect or the level left
Procedure, shortened: as §2

Question: How did the Activity turn out when `COC(=O)C(Oc1ccc(F)cc1)c1ccc(Oc2cccc(C(F)(F)F)c2)cc1` (stereo not drawn) was run?
Answer: 48%

Question: `COC(=O)C(Oc1cccc(C(C)(C)C)c1)c1ccc(Oc2ccc(C(C)(C)C)cc2)cc1` (stereo not drawn) was tested. Which Activity did it give?
Answer: 33%

Question: With `O=C(O)C(Oc1ccc(F)cc1)c1ccc(Oc2ccc(Cl)cc2)cc1` (stereo not drawn) as the compound, how does the Activity read?
Answer: 58%

Question: For `COC(=O)C(Oc1cccc2ccccc12)c1ccc(Oc2ccc(Cl)cc2)cc1` (stereo not drawn), which Activity is on record?
Answer: 39%

Question: With `COC(=O)C(Oc1ccc(Cl)cc1)c1ccc(Oc2ccc(C#N)cc2)cc1` (stereo not drawn) as the compound, how does the Activity read?
Answer: 71%

Question: For `O=C(O)C(Oc1ccccc1)c1ccc(Oc2ccccc2)cc1` (stereo not drawn), which Activity is on record?
Answer: 51%

Question: For `COC(=O)C(Oc1cccc(-c2ccccc2)c1)c1ccc(Oc2ccc(Cl)cc2)cc1` (stereo not drawn), which Activity is on record?
Answer: 66%

Question: `COC(=O)C(Oc1cc(Cl)cc(Cl)c1)c1ccc(Oc2ccc(Cl)cc2)cc1` (stereo not drawn) was tested. Which Activity did it give?
Answer: 47%

Question: With `COC(=O)C(Oc1ccc(C(C)(C)C)cc1)c1ccc(Oc2ccc(NC(C)=O)cc2)cc1` (stereo not drawn) as the compound, how does the Activity read?
Answer: 55%

Question: Which Activity does the source give for `O=C(O)C(Oc1cccc(C(F)(F)F)c1)c1ccc(Cl)cc1` (stereo not drawn) [METAGLIDASEN] here?
Answer: 49%

Each compound was assayed on Rattus norvegicus (assay: Hypolipidemic activity in COBBS-CD rat assessed as reduction in serum triglyceride level at 0.03% administered with chow diet after 5 days relative to control).
Format: functional
Design: scale not given: the % may be the effect or the level left
Procedure, shortened: as §2

Question: With `COC(=O)C(Oc1ccc(F)cc1)c1ccc(Oc2cccc(C(F)(F)F)c2)cc1` (stereo not drawn) as the compound, how does the Activity read?
Answer: 27%

Question: Which Activity does the source give for `COC(=O)C(Oc1cccc(C(C)(C)C)c1)c1ccc(Oc2ccc(C(C)(C)C)cc2)cc1` (stereo not drawn) here?
Answer: 13%

Question: How did the Activity turn out when `O=C(O)C(Oc1ccc(F)cc1)c1ccc(Oc2ccc(Cl)cc2)cc1` (stereo not drawn) was run?
Answer: 48%

Question: `COC(=O)C(Oc1cccc2ccccc12)c1ccc(Oc2ccc(Cl)cc2)cc1` (stereo not drawn) was tested. Which Activity did it give?
Answer: 36%

Question: `COC(=O)C(Oc1ccc(Cl)cc1)c1ccc(Oc2ccc(C#N)cc2)cc1` (stereo not drawn) was tested. Which Activity did it give?
Answer: 60%

Question: With `O=C(O)C(Oc1ccccc1)c1ccc(Oc2ccccc2)cc1` (stereo not drawn) as the compound, how does the Activity read?
Answer: 37%

Question: Which Activity does the source give for `COC(=O)C(Oc1cccc(-c2ccccc2)c1)c1ccc(Oc2ccc(Cl)cc2)cc1` (stereo not drawn) here?
Answer: 45%

Question: How did the Activity turn out when `COC(=O)C(Oc1cc(Cl)cc(Cl)c1)c1ccc(Oc2ccc(Cl)cc2)cc1` (stereo not drawn) was run?
Answer: 6%

Question: `COC(=O)C(Oc1ccc(C(C)(C)C)cc1)c1ccc(Oc2ccc(NC(C)=O)cc2)cc1` (stereo not drawn) was tested. Which Activity did it give?
Answer: 50%

Question: For `O=C(O)C(Oc1cccc(C(F)(F)F)c1)c1ccc(Cl)cc1` (stereo not drawn) [METAGLIDASEN], which Activity is on record?
Answer: 10%

The compounds below were run on Rattus norvegicus (assay: Hypolipidemic activity in COBBS-CD rat assessed as reduction in serum sterol level at 0.03% administered with chow diet after 5 days relative to control).
Format: functional
Design: scale not given: the % may be the effect or the level left
Procedure, shortened: as §1

Question: With `COC(=O)C(Oc1ccc(F)cc1)c1ccc(Oc2cccc(C(F)(F)F)c2)cc1` (stereo not drawn) as the compound, how does the Activity read?
Answer: 6%

Question: For `COC(=O)C(Oc1cccc(C(C)(C)C)c1)c1ccc(Oc2ccc(C(C)(C)C)cc2)cc1` (stereo not drawn), which Activity is on record?
Answer: 6%

Question: Which Activity does the source give for `O=C(O)C(Oc1ccc(F)cc1)c1ccc(Oc2ccc(Cl)cc2)cc1` (stereo not drawn) here?
Answer: 28%

Question: For `COC(=O)C(Oc1cccc2ccccc12)c1ccc(Oc2ccc(Cl)cc2)cc1` (stereo not drawn), which Activity is on record?
Answer: 3%

Question: For `COC(=O)C(Oc1ccc(Cl)cc1)c1ccc(Oc2ccc(C#N)cc2)cc1` (stereo not drawn), which Activity is on record?
Answer: 19%

Question: `O=C(O)C(Oc1ccccc1)c1ccc(Oc2ccccc2)cc1` (stereo not drawn) was tested. Which Activity did it give?
Answer: 15%

Question: Which Activity does the source give for `COC(=O)C(Oc1cccc(-c2ccccc2)c1)c1ccc(Oc2ccc(Cl)cc2)cc1` (stereo not drawn) here?
Answer: 21%

Question: How did the Activity turn out when `COC(=O)C(Oc1cc(Cl)cc(Cl)c1)c1ccc(Oc2ccc(Cl)cc2)cc1` (stereo not drawn) was run?
Answer: 10%

Question: `COC(=O)C(Oc1ccc(C(C)(C)C)cc1)c1ccc(Oc2ccc(NC(C)=O)cc2)cc1` (stereo not drawn) was tested. Which Activity did it give?
Answer: 18%

Question: For `O=C(O)C(Oc1cccc(C(F)(F)F)c1)c1ccc(Cl)cc1` (stereo not drawn) [METAGLIDASEN], which Activity is on record?
Answer: 14%
